ABCG2 block: human ABCG2 inhibition, ABCB1 as counter-screen; 0.1% of 190,000 active; Q9UNQ0; inhibition, % at 6.6 µM; IgMXP3 cells, JC-1 efflux, flow cytometry; AID 1325;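 active means inhibition above 80%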;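 further: 0% = DMSO and 100% = nicardipine control wells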
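Measure – % inhibition of efflux relative to nicardipine and DMSO · Test system – ABCG2 IgMXP3 and barcoded ABCB1 CCRF-Adr cell mix · Control set – nicardipine as high control, DMSO as low control · Compound – one concentration, 6.6 µM final · Signal – flow cytometry of retained JC-1 fluorescence · Timing – 10 min exposure at 25 °C with rotation, no wash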
ABCB1 inh: inhibitors of human ABCB1 transporter, ABCG2 counter-screen | P08183 | CCRF-Adr cells, JC-1 efflux, flow cytometry | inhibition, % at 6.6 µM | 0.067% of 190,000 active; in the data active means inhibition above about 40%;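 further: 0% = vehicle and 100% = reference inhibitor; higher value means more JC-1 retained so stronger ABCB1 efflux block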
MEKK2mut PB1 HTS: signal of MEK5 binding to mutant human MEKK2 PB1 domain; AID 1530; 0.35% of 290,000 active; bead flow cytometry, Alexa488-MEK5 binding to MEKK2 mutant; percent response, % at 10 µM; in the data active means percent response above about 24%, passing the limit was not always enough
MEKK2wt PB1 HTS: raises or lowers MEK5 binding to wildtype human MEKK2 PB1 domain. Q9Y2U5. bead flow cytometry, Alexa488-MEK5 binding to MEKK2 WT; actives lie on both sides. 1.1% of 290,000 active. AID 1531. binding response (% of control), % at 10 µM; in the data active means binding response below about 67% or above about 130%
MEKK3 PB1 HTS: raises or lowers MEK5 binding to the human MEKK3 PB1 domain; Q99759; bead-based flow cytometry, Alexa488-MEK5 binding to MEKK3; actives lie on both sides; 0 = blocked by unlabeled MEK5, 100 = vehicle; binding response (% of control), % at 10 µM; AID 1529; 1.4% of 290,000 active;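 active means binding response more than 3 SD above or below the average of its plate-row segment, actives on both sides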;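 further: Alexa488 bead fluorescence after subtracting the streptavidin-only scavenger bead signal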
Efflux pump mplx: inhibitors of Candida antifungal efflux pumps expressed in yeast; S. cerevisiae Candida pump triplex, Nile Red efflux; inhibition, % at 10 µM; 0.44% of 330,000 active;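 active means plate passing quality check with inhibition over a set limit, or well fluorescence over plate mean plus 4 SD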;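 further: Nile Red retained in pooled yeast measured as flow cytometry median fluorescence; 0% = buffer negative control and 100% = Enniatin B positive control; higher means more Nile Red kept so more efflux inhibition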
Starred values were filed as active, the others as inactive; · = not tested or not shown; + = active, no number; ! = not confirmed by another sample; [ ] = dose if it differs, or a comment. In the library only some 2.5% were active in any assay of this set; here they are far more common.

SMILES | ABCG2 block | ABCB1 inh | MEKK2mut PB1 HTS | MEKK2wt PB1 HTS | MEKK3 PB1 HTS | Efflux pump mplx
O=C(COC(=O)CCc1c[nH]c2ccccc12)NC(c1ccccc1)c1ccccc1 | 19 | 1 | 0 | 103 | 136* | 0
CCc1nn(CC(=O)NCCCN(C)Cc2ccccc2)c(=O)c2cc3sc(C)cc3n12 | · | · | 6 | 119 | 105 | 0
COc1ccc(NC(=O)CSc2nc3ccccc3c(=O)n2CCNC(C)=O)c(OC)c1 | 2 | 0 | 0 | 102 | 105 | 0
COc1cccc(N2CCN(c3ncnc4c3[nH]c3ccc(F)cc34)CC2C)c1 (stereo not drawn) | 7 | 2 | 21 | 164* | 109 | 0
O=C(CCCN1C(=O)c2cccc3cccc(c23)C1=O)N1CCN(c2ccccn2)CC1 | 3 | 1 | 0 | 109 | 129* | 0
O=C(OCC(=O)N1CCOCC1)c1cc(-c2ccccc2)nc2ccccc12 | · | · | · | · | · | 0
O=C(c1cccc(F)c1)N1C2C=CC(C2)C1(C(F)(F)F)C(F)(F)F (stereo not drawn) | 6 | 1 | 0 | 101 | 101 | 0
CCOc1ccc2nc(N3CCCC(C(=O)NCCCN4CC(C)CC(C)C4)C3)sc2c1 (stereo not drawn) | · | · | 16 | 142* | 107 | 0
O=C1Nc2cc(C(=O)NCCCN3CCCC3)ccc2S/C1=C/c1ccccc1F | · | · | 13 | 138* | 103 | 0
Cc1c(C)c2cc3c(C)coc3cc2oc1=O | · | · | 7 | 104 | 103 | 0
O=C(CSc1ncn[nH]1)N(C1CCCCC1)C1CCCCC1 | 2 | 1 | -3 | 102 | 104 | 0
O=C(N/N=C/c1ccccc1OCC(=O)N1CCCC1)C(=O)Nc1ccccc1F | 3 | 1 | 2 | 107 | 122 | 0
CC(C)OP(=O)(OC(C)C)C1(NS(=O)(=O)c2ccc(Cl)cc2)C=C(Cl)C(=O)C(Cl)=C1 | · | · | -3 | 98 | 99 | 0
c1ccc(-c2cnn3c(-c4ccccc4)c(-c4ccccc4)nc3n2)cc1 | 172* | 43* | -5 | 92 | 96 | ·
NC(=O)c1ccc[n+](CC(=O)c2cccc([N+](=O)[O-])c2)c1 | · | · | 12 | 108 | 110 | 0
Cc1ccc2nc(NCC(N)=O)nc(-c3ccccc3)c2c1 | · | · | -4 | 84 | 88 | 0
CCOc1ccc(CN2CCN(Cc3cccc4nonc34)CC2CCO)cc1 (stereo not drawn) | 3 | 3 | 19 | 117 | 104 | 0
Cc1[nH]c2ccc(C(=O)NCCN3CCCCCC3)cc2c1C | · | · | 20 | 135* | 102 | 0
OC(COCC(F)(F)C(F)(F)C(F)(F)C(F)F)Cn1c2ccc(Cl)cc2c2cc(Cl)ccc21 (stereo not drawn) | 0 | 0 | 53* | 135 | 100 | 0
Cc1cc(=O)oc2cc(OCC(=O)NC3CC(C)(C)NC(C)(C)C3)ccc12 | · | · | -12 | 74 | 78*[inhibitor] | 0
Cc1onc(-c2ccccc2)c1-c1ccc(S(N)(=O)=O)cc1 | 0 | · | -6 | 53*! | 88 | 0
COc1ccc(/C=C2/Sc3ccc(C(=O)N4CCc5ccccc5C4)cc3NC2=O)cc1 | 10 | 2 | 0 | 100 | 104 | 0
O=C(NC(CC(=O)N1CCCC(C(F)(F)F)C1)c1ccccc1)c1ccccc1Cl (stereo not drawn) | · | · | 0 | 102 | 99 | 0
CC1CCCCN1CCCNC(=O)C1CCN(c2nnc(-n3cccc3)s2)CC1 (stereo not drawn) | · | · | 22 | 150* | 100 | 0
O=C(CC1C(=O)NCCN1CCCc1ccccc1)NCCc1ccccc1F (stereo not drawn) | · | · | 28* | 134* | 103 | 0
NC(=O)c1nsc(C(=O)N(c2cccc(F)c2)C(C(=O)NC2CCCC2)c2ccco2)c1N (stereo not drawn) | · | · | -37 | 0.0*[inhibitor] | 1.0*[inhibitor] | 0
CCc1nnc(NC(=O)c2sc3nc4c(cc3c2N)CCCCC4)s1 | 1 | 0 | 2 | 106 | 139* | 0
COc1ccc(N2CCN(c3nc4ccccn4c(=O)c3/C=C(\C#N)S(=O)(=O)c3ccccc3)CC2)cc1 | · | · | -1 | 103 | 99 | 1
